Reference: ChEMBL document CHEMBL1629527, “In vitro antifungal activities of bis(alkylpyridinium)alkane compounds against pathogenic yeasts and molds” (Antimicrob Agents Chemother, 2010)

Tests used:
Lichtheimia corymbifera [1] = test: Antifungal activity against Absidia corymbifera 04-200170 after 24 to 72 hrs by broth microdilution method; assay type: functional
In short: (§1)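 Broth microdilution MIC per CLSI M27-A3 (yeasts) or M38-A2 (molds). RPMI 1640 with L-glutamine, without bicarbonate, buffered to pH 7.0 with 0.165 M MOPS. Final test range for the compounds was 0.175–87.5 μM. Incubation at 35°C with visual reading at 24–72 h. MIC was the lowest concentration giving 100% inhibition versus the growth control (azoles 50% or 100%, by organism). Each isolate was run in duplicate in two independent experiments.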

Scedosporium apiospermum = test: Antifungal activity against Scedosporium apiospermum 05-203100 after 24 to 72 hrs by broth microdilution method; assay type: functional
In short: (§2)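 Mold isolates subcultured on potato dextrose agar, then tested by CLSI M38-A2 broth microdilution in RPMI 1640 (L-glutamine, no bicarbonate) buffered to pH 7.0 with 0.165 M MOPS. Compounds were dissolved in water and tested at a final 0.175–87.5 μM. Plates were incubated at 35°C. MIC was read visually as the lowest concentration giving 100% inhibition versus the growth control. Each isolate was run in duplicate in two independent experiments.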

Lomentospora prolificans [2] = test: Antifungal activity against Scedosporium prolificans 05-203060 after 24 to 72 hrs by broth microdilution method; assay type: functional; in short: as §2
Candida albicans [3] = test: Antifungal activity against Candida albicans ATCC 90028 after 24 to 72 hrs by broth microdilution method; assay type: functional; in short: as §1
Candida parapsilosis [4] = test: Antifungal activity against Candida parapsilosis ATCC 22019 after 24 to 72 hrs by broth microdilution method; assay type: functional; settings: Lodderomyces parapsilosis; in short: as §1
Aspergillus fumigatus [5] = test: Antifungal activity against Aspergillus fumigatus ATCC 204305 after 48 to 72 hrs; assay type: functional
In short: (§3)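 CLSI M38-A2 broth microdilution for molds in RPMI 1640 with L-glutamine and no bicarbonate, buffered with 0.165 M MOPS to pH 7.0. Compounds were dissolved in water and tested at 0.175–87.5 μM final, 35°C, up to 7 days. MIC was read visually as 100% inhibition versus growth control. For MFC, clear wells were plated on SDA and the lowest concentration with no colonies taken. Each isolate was run in duplicate, two independent experiments.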

Aspergillus fumigatus [6] = test: Antifungal activity against Aspergillus fumigatus ATCC 204305 after 24 to 72 hrs by broth microdilution method; assay type: functional; in short: as §1
Aspergillus terreus [7] = test: Antifungal activity against Aspergillus terreus 05-202844 after 48 to 72 hrs; assay type: functional
In short: (§4)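 MFC: after the MIC read, 30-μl aliquots from each well without visible growth were plated onto Sabouraud dextrose agar and incubated at 35°C. Reading was at 48–72 h for yeasts and up to 7 days for molds. MFC was the lowest concentration with no colonies.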

[8] = Antifungal activity against Exophiala jeanselmei 03-200268 after 24 to 72 hrs by broth microdilution method; assay type: functional; in short: as §1
[9] = Antifungal activity against Paecilomyces lilacinus 05-200601 after 24 to 72 hrs by broth microdilution method; assay type: functional; settings: Purpureocillium lilacinum; in short: as §2
Candida tropicalis = test: Antifungal activity against Candida tropicalis 04-202361 after 24 to 72 hrs by broth microdilution method; assay type: functional; in short: as §1
[10] = Antifungal activity against Paecilomyces lilacinus 05-200601 after 48 to 72 hrs; assay type: functional; settings: Purpureocillium lilacinum; in short: as §3
Nakaseomyces glabratus = test: Antifungal activity against Candida glabrata 04-202345 after 24 to 72 hrs by broth microdilution method; assay type: functional; in short: as §1
[11] = system: Cunninghamella bertholletiae; test: Antifungal activity against Cunninghamella bertholletiae 99-12187 after 24 to 72 hrs by broth microdilution method; assay type: functional; in short: as §1
Rhizopus arrhizus = test: Antifungal activity against Rhizopus oryzae 05-203111 after 24 to 72 hrs by broth microdilution method; assay type: functional; in short: as §2
Aspergillus flavus [12] = test: Antifungal activity against Aspergillus flavus 05-203758 after 48 to 72 hrs; assay type: functional; in short: as §3
Pichia kudriavzevii [13] = test: Antifungal activity against Candida krusei 04-202328 after 24 to 72 hrs by broth microdilution method; assay type: functional; in short: as §1
Pichia kudriavzevii [14] = test: Antifungal activity against Candida krusei ATCC 6258 after 24 to 72 hrs by broth microdilution method; assay type: functional; in short: as §1
Pichia kudriavzevii [15] = test: Antifungal activity against Candida krusei […] after 48 to 72 hrs; assay type: functional; in short: as §4
[16] = system: Cryptococcus gattii species complex; test: Antifungal activity against Cryptococcus gattii 05-200122 after 24 to 72 hrs by broth microdilution method; assay type: functional, Cryptococcus bacillisporus; in short: as §1
Candida parapsilosis [17] = test: Antifungal activity against Candida parapsilosis 04-202398 after 48 to 72 hrs; assay type: functional; settings: Lodderomyces parapsilosis
In short: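 CLSI M27-A3 broth microdilution for yeasts in RPMI 1640 with L-glutamine and no bicarbonate, buffered with 0.165 M MOPS to pH 7.0. Compounds were dissolved in water and tested at 0.175–87.5 μM final, 35°C. MIC was read visually at 24–72 h as 100% inhibition versus growth control. For MFC, 30 μl from clear wells went onto SDA at 35°C for 48–72 h, reading the lowest concentration without colonies. Duplicates, two independent runs.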

Fusarium solani = test: Antifungal activity against Fusarium solani 04-203102 after 24 to 72 hrs by broth microdilution method; assay type: functional; in short: as §2
Aspergillus fumigatus [18] = test: Antifungal activity against Aspergillus fumigatus 05-203114 after 24 to 72 hrs by broth microdilution method; assay type: functional; in short: as §1
Lomentospora prolificans [19] = test: Antifungal activity against Scedosporium prolificans 05-203060 after 48 to 72 hrs; assay type: functional; in short: as §3
Exophiala spinifera = test: Antifungal activity against Exophiala spinifera 03-200803 after 24 to 72 hrs by broth microdilution method; assay type: functional; in short: as §2
Cryptococcus neoformans [20] = test: Antifungal activity against Cryptococcus neoformans 05-202523 after 24 to 72 hrs by broth microdilution method; assay type: functional; in short: as §1
Candida parapsilosis [21] = test: Antifungal activity against Candida parapsilosis 04-202398 after 24 to 72 hrs by broth microdilution method; assay type: functional; settings: Lodderomyces parapsilosis; in short: as §1
Lichtheimia corymbifera [22] = test: Antifungal activity against Absidia corymbifera 04-200170 after 48 to 72 hrs; assay type: functional; in short: as §3
[23] = Antifungal activity against Exophiala jeanselmei 03-200268 after 48 to 72 hrs; assay type: functional; in short: as §3
Candida albicans [24] = test: Antifungal activity against Candida albicans ATCC 10231 after 24 to 72 hrs by broth microdilution method; assay type: functional; in short: as §1
Pichia kudriavzevii [25] = test: Antifungal activity against Candida krusei ATCC 9258 after 24 to 72 hrs by broth microdilution method; assay type: functional; in short: as §1
Aspergillus terreus [26] = test: Antifungal activity against Aspergillus terreus 05-202844 after 24 to 72 hrs by broth microdilution method; assay type: functional; in short: as §1
Aspergillus flavus [27] = test: Antifungal activity against Aspergillus flavus ATCC 204304 after 48 to 72 hrs; assay type: functional; in short: as §4
Aspergillus fumigatus [28] = test: Antifungal activity against Aspergillus fumigatus 05-203114 after 48 to 72 hrs; assay type: functional; in short: as §3
Aspergillus flavus [29] = test: Antifungal activity against Aspergillus flavus 05-203758 after 24 to 72 hrs by broth microdilution method; assay type: functional; in short: as §1
Aspergillus flavus [30] = test: Antifungal activity against Aspergillus flavus ATCC 204304 after 24 to 72 hrs by broth microdilution method; assay type: functional; in short: as §1
Cryptococcus neoformans [31] = test: Antifungal activity against Cryptococcus neoformans ATCC 90112 after 24 to 72 hrs by broth microdilution method; assay type: functional; in short: as §1

For `CCCCCc1cc[n+](CCCCCCCCCCCC[n+]2ccc(CCCCC)c(CCCCC)c2)cc1CCCCC.[Cl-].[Cl-]`, the MIC (Lichtheimia corymbifera [1]) was 14.9 µg/mL, the MIC (Scedosporium apiospermum) was 3.7 µg/mL and the MIC (Lomentospora prolificans [2]) was 1.86 µg/mL. The MIC (Candida albicans [3]) was 1.86 µg/mL, the MIC (Candida parapsilosis [4]) was 1.86 µg/mL and the MFC (Aspergillus fumigatus [5]) was 14.9 µg/mL. For the same molecule, the MIC (Aspergillus fumigatus [6]) was 7.5 µg/mL, the MFC (Aspergillus terreus [7]) was 1.86 µg/mL and the MIC [8] was 1.86 µg/mL. For the same molecule, the MIC [9] was 14.9 µg/mL, the MIC (Candida tropicalis) was 1.86 µg/mL and the MFC [10] was 29.8 µg/mL. It also gave an MIC (Nakaseomyces glabratus) of 0.93 µg/mL, an MIC [11] of 7.5 µg/mL and an MIC (Rhizopus arrhizus) of 1.86 µg/mL. It also gave an MFC (Aspergillus flavus [12]) of 29.8 µg/mL, an MIC (Pichia kudriavzevii [13]) of 1.86 µg/mL and an MIC (Pichia kudriavzevii [14]) of 1.86 µg/mL. For the same molecule, the MFC (Pichia kudriavzevii [15]) was 3.7 µg/mL, the MIC [16] was 1.86 µg/mL and the MFC (Candida parapsilosis [17]) was 14.9 µg/mL. The MIC (Fusarium solani) was 14.9 µg/mL, the MIC (Aspergillus fumigatus [18]) was 7.5 µg/mL and the MFC (Lomentospora prolificans [19]) was 3.7 µg/mL. The MIC (Exophiala spinifera) was 1.86 µg/mL, the MIC (Cryptococcus neoformans [20]) was 7.5 µg/mL and the MIC (Candida parapsilosis [21]) was 7.5 µg/mL. It also gave an MFC (Lichtheimia corymbifera [22]) of 27.8 µg/mL, an MFC [23] of 3.7 µg/mL and an MIC (Candida albicans [24]) of 1.86 µg/mL. The MIC (Pichia kudriavzevii [25]) was 1.86 µg/mL, the MIC (Aspergillus terreus [26]) was 0.93 µg/mL and the MFC (Aspergillus flavus [27]) was 14.9 µg/mL. For the same molecule, the MFC (Aspergillus fumigatus [28]) was 14.9 µg/mL, the MIC (Aspergillus flavus [29]) was 14.9 µg/mL and the MIC (Aspergillus flavus [30]) was 7.5 µg/mL. For the same molecule, the MIC (Cryptococcus neoformans [31]) was 1.86 µg/mL.
